Experimental data reported in ChEMBL document CHEMBL4038327, “Inhibitory Kappa B Kinase α (IKKα) Inhibitors That Recapitulate Their Selectivity in Cells against Isoform-Related Biomarkers” (J Med Chem, 2017).

What was measured:
[1] = target: T1, Inhibitor of nuclear factor kappa-B kinase subunit beta (Homo sapiens, UniProt O14920); test: Inhibition of recombinant full length human IKKbeta expressed in baculovirus infected sf9 insect cells using biotinylated IkBalpha as substrate after 60 mins by DELFIA
T1 sequence (O14920 whole entry): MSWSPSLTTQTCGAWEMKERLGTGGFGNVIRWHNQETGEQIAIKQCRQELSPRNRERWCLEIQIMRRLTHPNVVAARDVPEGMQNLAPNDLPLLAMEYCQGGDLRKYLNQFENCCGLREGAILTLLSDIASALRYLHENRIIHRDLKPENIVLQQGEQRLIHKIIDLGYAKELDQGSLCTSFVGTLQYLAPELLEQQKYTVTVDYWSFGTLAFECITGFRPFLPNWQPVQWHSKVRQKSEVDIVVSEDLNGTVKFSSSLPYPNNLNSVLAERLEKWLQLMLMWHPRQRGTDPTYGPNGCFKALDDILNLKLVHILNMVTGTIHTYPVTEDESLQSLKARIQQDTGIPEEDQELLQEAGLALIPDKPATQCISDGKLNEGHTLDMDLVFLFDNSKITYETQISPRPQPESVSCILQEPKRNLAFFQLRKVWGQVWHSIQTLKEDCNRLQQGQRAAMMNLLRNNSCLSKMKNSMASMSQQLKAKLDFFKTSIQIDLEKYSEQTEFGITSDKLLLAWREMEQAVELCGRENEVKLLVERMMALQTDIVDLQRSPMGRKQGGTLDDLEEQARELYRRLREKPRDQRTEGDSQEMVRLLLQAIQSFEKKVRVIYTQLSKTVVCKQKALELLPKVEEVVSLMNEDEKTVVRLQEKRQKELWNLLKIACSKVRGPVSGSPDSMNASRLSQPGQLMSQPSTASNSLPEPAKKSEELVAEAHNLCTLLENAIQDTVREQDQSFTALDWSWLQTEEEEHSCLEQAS
Method in brief: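 Recombinant IKKβ (37 nM) was incubated with biotinylated IκB-α (Ser32) peptide (0.375 μM) and 40 μM ATP in Tris-HCl pH 7.5 with MgCl2, EDTA, DTT and BSA for 60 min at 30 °C. The reaction was quenched with EDTA and captured on streptavidin. Detection used anti-phospho-IκBα (Ser32/36) mAb plus Eu-anti-mouse IgG, read by time-resolved fluorescence (340/615 nm). Apparent Ki was obtained via Cheng–Prusoff, n=3.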

[2] = target: T2, Inhibitor of nuclear factor kappa-B kinase subunit alpha (Homo sapiens, UniProt O15111); test: Inhibition of recombinant human N-terminal GST-tagged IKKalpha (1 to 745 residues) expressed in baculovirus expression system using biotinylated IkBalpha as substrate after 60 mins by DELFIA
T2 sequence (O15111 whole entry): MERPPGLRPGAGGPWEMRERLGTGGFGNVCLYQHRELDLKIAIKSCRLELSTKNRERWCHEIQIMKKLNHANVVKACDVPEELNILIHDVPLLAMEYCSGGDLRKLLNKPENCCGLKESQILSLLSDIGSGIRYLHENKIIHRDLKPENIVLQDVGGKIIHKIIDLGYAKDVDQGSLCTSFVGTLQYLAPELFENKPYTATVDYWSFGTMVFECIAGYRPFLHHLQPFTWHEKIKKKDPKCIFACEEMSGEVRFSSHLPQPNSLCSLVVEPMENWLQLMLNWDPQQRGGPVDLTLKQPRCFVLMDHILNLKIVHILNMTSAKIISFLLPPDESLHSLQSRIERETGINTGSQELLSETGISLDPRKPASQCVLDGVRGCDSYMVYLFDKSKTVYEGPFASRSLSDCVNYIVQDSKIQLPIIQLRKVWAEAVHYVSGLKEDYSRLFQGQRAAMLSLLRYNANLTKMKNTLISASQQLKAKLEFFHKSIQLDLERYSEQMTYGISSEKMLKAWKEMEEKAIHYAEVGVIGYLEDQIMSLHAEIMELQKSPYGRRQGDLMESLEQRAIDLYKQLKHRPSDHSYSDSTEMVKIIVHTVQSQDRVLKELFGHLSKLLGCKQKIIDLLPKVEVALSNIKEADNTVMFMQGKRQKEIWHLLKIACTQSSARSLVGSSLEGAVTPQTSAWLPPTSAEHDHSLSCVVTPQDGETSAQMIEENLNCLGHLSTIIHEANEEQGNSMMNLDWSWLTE

Ki [1] [µM]	Ki [2] [µM]	SMILES
> 30	> 30	Nc1nc(NC2CCCCC2)c2c(C(F)(F)F)c[nH]c2n1
2.5	1.5	NS(=O)(=O)c1ccc(-c2ncnc3[nH]ccc23)cc1
3.8	2.4	N#Cc1c[nH]c2nc(N)nc(-c3cccc(O)c3)c12
> 30	16	N#Cc1c[nH]c2nc(N)nc(-c3ccc(C(N)=O)cc3)c12
> 30	1.7	N#Cc1c[nH]c2nc(N)nc(-c3ccccc3)c12
20	> 30	N#Cc1c[nH]c2nc(N)nc(N3CCOCC3)c12
5.9	5.3	N#Cc1c[nH]c2nc(N)nc(-c3cccc(S(N)(=O)=O)c3)c12
> 30	> 30	N#Cc1c[nH]c2nc(N)nc(N3CC[C@@H](O)C3)c12
> 30	> 30	N#Cc1c[nH]c2nc(N)nc(N3CCN(CCO)CC3)c12
> 30	2.1	N#Cc1c[nH]c2ncnc(-c3ccc(S(N)(=O)=O)cc3)c12
> 30	> 30	N#Cc1c[nH]c2nc(N)nc(-c3ccccc3C(N)=O)c12
> 30	> 30	Nc1nc(N2CCCCC2)c2cc[nH]c2n1
> 30	13	CNc1nc(N)nc2[nH]cc(C#N)c12
> 30	> 30	N#Cc1c[nH]c2nc(N)nc(N3CCN(c4ccccc4)CC3)c12
1.4	16	Cc1ccc(NS(=O)(=O)c2ccc(-c3nc(N)nc4[nH]cc(C#N)c34)cc2)cc1
> 30	7.7	N#Cc1c[nH]c2nc(N)nc(-c3cccc(F)c3)c12
> 30	> 30	Nc1nc(NC2CCCCC2)c2cc[nH]c2n1
> 30	> 30	N#Cc1c[nH]c2nc(N)nc(Nc3ccc(C(=O)O)cc3)c12
> 30	6	N#Cc1c[nH]c2nc(N)nc(N3CC[C@H](O)C3)c12

Ki [1] [µM]	Ki [2] [µM]	SMILES
> 30	5.3	N#Cc1c[nH]c2nc(N)nc(N3CCCCC3)c12
> 30	4	N#Cc1c[nH]c2nc(N)nc(Cl)c12
3.6	0.8	N#Cc1c[nH]c2nc(N)nc(N[C@@H]3C[C@H](O)[C@@H](O)[C@H]3O)c12
> 30	> 30	Nc1nc(Cl)c2cc[nH]c2n1
20	1.6	N#Cc1c[nH]c2nc(N)nc(-c3ccc(O)cc3)c12
> 30	2	N#Cc1c[nH]c2nc(N)nc(-c3ccccc3F)c12
> 30	> 30	Nc1nc(N[C@H]2CC[C@H](O)CC2)c2cc[nH]c2n1
> 30	12.1	N#Cc1c[nH]c2nc(N)nc(N3CCN(CCCO)CC3)c12
> 30	2	N#Cc1c[nH]c2nc(N)nc(N[C@H]3CC[C@H](O)CC3)c12
> 30	> 30	N#Cc1c[nH]c2nc(N)nc(NCCN3CCOCC3)c12
0.1	1.4	CS(=O)(=O)Nc1ccc(-c2nc(N)nc3[nH]cc(C#N)c23)cc1
> 30	5.3	N#Cc1c[nH]c2nc(N)nc(NCc3ccccc3)c12
> 30	> 30	N#Cc1c[nH]c2nc(N)nc(N)c12
> 30	> 30	CN(c1nc(N)nc2[nH]cc(C#N)c12)C1CCCCC1
> 30	1.8	N#Cc1c[nH]c2nc(N)nc(NC3CCCCC3)c12
4	9.8	N#Cc1c[nH]c2nc(N)nc(-c3cccc(CO)c3)c12
> 30	13	N#Cc1c[nH]c2nc(N)nc(Nc3ccccc3)c12
> 30	1.6	N#Cc1c[nH]c2nc(N)nc(NCCO)c12

SMILES	Ki [1] [µM]	Ki [2] [µM]
N#Cc1c[nH]c2nc(N)nc(N3CCC[C@@H]3CO)c12	> 30	2.5
N#Cc1c[nH]c2nc(N)nc(N3CCC[C@H]3CO)c12	> 30	3.1
CN1CCN(c2nc(N)nc3[nH]cc(C#N)c23)CC1	> 30	> 30
